Results: ChEMBL document CHEMBL1268941, “Bromophenols as Candida albicans isocitrate lyase inhibitors” (Bioorg Med Chem Lett, 2010)
In brackets after ≈: the same amount, converted by molar mass.

Key:
Micrococcus luteus = experiment: Antimicrobial activity against Micrococcus luteus IFO 12708 after 24 hrs by broth dilution method; assay type: functional; conditions: IFO 12708, 24 h
Summary of the method: (§1)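 Test bacteria grown overnight at 37 °C in LB broth, centrifuged and washed twice in sterile distilled water. Compound stocks made in DMSO and diluted in broth. Each microtiter well received 10 µl of broth holding about 10⁵ cfu/ml of bacteria. Plates incubated 24 h at 37 °C. Read-out was the MIC.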

Proteus vulgaris = experiment: Antimicrobial activity against Proteus vulgaris ATCC 3851 after 24 hrs by broth dilution method; assay type: functional; conditions: ATCC 3851, 24 h; summary of the method: as §1
Salmonella typhimurium = experiment: Antimicrobial activity against Salmonella Typhimurium ATCC 14028 after 24 hrs by broth dilution method; assay type: functional, Salmonella enterica subsp. enterica serovar Typhimurium; conditions: Salmonella enterica, ATCC 14028, 24 h; summary of the method: as §1
Aspergillus fumigatus = experiment: Antimicrobial activity against Aspergillus fumigatus HIC 6094 after 48 to 72 hrs by broth dilution method; assay type: functional
Summary of the method: (§2)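 For C. albicans, cells were grown 48 h at 28 °C in YPD broth (1% yeast extract, 2% peptone, 2% dextrose), centrifuged and washed twice in sterile distilled water. A. fumigatus, T. rubrum and T. mentagrophytes were grown on potato dextrose agar for 2 weeks at 28 °C. Compound stocks made in DMSO. Microtiter plates incubated 48–72 h at 28 °C. Read-out was the MIC.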

Isocitrate lyase = Isocitrate lyase (Candida albicans, UniProt Q9P8Q7); experiment: Inhibition of Candida albicans ATCC 10231 isocitrate lyase
Sequence of Isocitrate lyase (Q9P8Q7 whole entry): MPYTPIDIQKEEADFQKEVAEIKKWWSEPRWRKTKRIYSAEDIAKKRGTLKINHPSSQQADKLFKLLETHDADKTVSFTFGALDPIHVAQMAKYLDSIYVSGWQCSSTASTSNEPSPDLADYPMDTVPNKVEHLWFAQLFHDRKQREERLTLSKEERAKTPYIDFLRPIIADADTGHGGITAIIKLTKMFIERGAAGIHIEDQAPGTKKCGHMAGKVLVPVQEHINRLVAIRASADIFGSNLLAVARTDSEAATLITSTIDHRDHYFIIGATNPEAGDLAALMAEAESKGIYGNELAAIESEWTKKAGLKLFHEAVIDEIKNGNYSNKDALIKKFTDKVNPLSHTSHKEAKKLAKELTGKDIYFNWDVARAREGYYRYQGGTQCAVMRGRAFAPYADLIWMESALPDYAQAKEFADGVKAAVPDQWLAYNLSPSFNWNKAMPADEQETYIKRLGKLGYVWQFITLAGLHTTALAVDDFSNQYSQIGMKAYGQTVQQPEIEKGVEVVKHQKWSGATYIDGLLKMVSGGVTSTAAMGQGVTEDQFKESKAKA

Bacillus subtilis = experiment: Antimicrobial activity against Bacillus subtilis ATCC 6633 after 24 hrs by broth dilution method; assay type: functional; conditions: ATCC 6633, 24 h; summary of the method: as §1
Candida albicans = experiment: Antimicrobial activity against Candida albicans ATCC 10231 after 48 to 72 hrs by broth dilution method; assay type: functional; summary of the method: as §2
Staphylococcus aureus = experiment: Antimicrobial activity against Staphylococcus aureus ATCC 6538p after 24 hrs by broth dilution method; assay type: functional; summary of the method: as §1
Trichophyton rubrum = experiment: Antimicrobial activity against Trichophyton rubrum IFO 9185 after 48 to 72 hrs by broth dilution method; assay type: functional; summary of the method: as §2
[1] = tested on: Trichophyton mentagrophytes; experiment: Antimicrobial activity against Trichophyton mentagrophytes IFO 40996 after 48 to 72 hrs by broth dilution method; assay type: functional; summary of the method: as §2

SMILES | MIC (Micrococcus luteus) | MIC (Proteus vulgaris) | MIC (Salmonella typhimurium) | MIC (Aspergillus fumigatus) | IC50 (Isocitrate lyase) | MIC (Bacillus subtilis) | MIC (Candida albicans) | MIC (Staphylococcus aureus) | MIC (Trichophyton rubrum) | MIC [1]
O=C(c1cc(O)c(O)c(Br)c1)c1cc(O)c(O)c(Br)c1 | 100 mg/L (≈ 248 µM) | > 100 mg/L | > 100 mg/L | > 100 mg/L | 8.89 µM | 100 mg/L (≈ 248 µM) | > 100 mg/L | > 100 mg/L | > 100 mg/L | > 100 mg/L
Oc1cc(Oc2cc(O)c(O)c(Br)c2Br)c(Br)c(Br)c1O | 50 mg/L (≈ 90.9 µM) | 25 mg/L (≈ 45.5 µM) | 50 mg/L (≈ 90.9 µM) | 25 mg/L (≈ 45.5 µM) | 11.6 µM | 25 mg/L (≈ 45.5 µM) | 25 mg/L (≈ 45.5 µM) | 50 mg/L (≈ 90.9 µM) | 12.5 mg/L (≈ 22.7 µM) | 25 mg/L (≈ 45.5 µM)
O=C(c1cc(O)c(O)c(Br)c1)c1cc(O)c(O)c(Br)c1Br | 50 mg/L (≈ 104 µM) | 100 mg/L (≈ 207 µM) | 100 mg/L (≈ 207 µM) | > 100 mg/L | 2.65 µM | 50 mg/L (≈ 104 µM) | 100 mg/L (≈ 207 µM) | 100 mg/L (≈ 207 µM) | > 100 mg/L | > 100 mg/L
Oc1cc(Br)c(CCc2cc(O)c(O)c(Br)c2Br)cc1O | 100 mg/L (≈ 207 µM) | 100 mg/L (≈ 207 µM) | 100 mg/L (≈ 207 µM) | > 100 mg/L | 14.8 µM | 50 mg/L (≈ 104 µM) | 100 mg/L (≈ 207 µM) | 100 mg/L (≈ 207 µM) | > 100 mg/L | > 100 mg/L
Oc1cc(Br)c(COCc2cc(O)c(O)c(Br)c2Br)cc1O | > 100 mg/L | > 100 mg/L | > 100 mg/L | > 100 mg/L | 15.6 µM | > 100 mg/L | > 100 mg/L | > 100 mg/L | > 100 mg/L | > 100 mg/L
Oc1cc(Cc2cc(O)c(O)c(Br)c2Br)c(Br)c(Br)c1O | 25 mg/L (≈ 45.6 µM) | 50 mg/L (≈ 91.3 µM) | 50 mg/L (≈ 91.3 µM) | 0.78 mg/L (≈ 1.42 µM) | 18.4 µM | 25 mg/L (≈ 45.6 µM) | 1.56 mg/L (≈ 2.85 µM) | 25 mg/L (≈ 45.6 µM) | 1.56 mg/L (≈ 2.85 µM) | 1.56 mg/L (≈ 2.85 µM)
Oc1cc(COCc2cc(O)c(O)c(Br)c2Br)c(Br)c(Br)c1O | > 100 mg/L | > 100 mg/L | > 100 mg/L | > 100 mg/L | 28.1 µM | > 100 mg/L | > 100 mg/L | > 100 mg/L | > 100 mg/L | > 100 mg/L
C[C@@H]1[C@H](O)[C@@H](C)/C=C/C=C/C=C/C=C/C=C/C=C/C=C/[C@H](O[C@@H]2O[C@H](C)[C@@H](O)[C@H](N)[C@@H]2O)C[C@@H]2O[C@](O)(C[C@@H](O)C[C@@H](O)[C@H](O)CC[C@@H](O)C[C@@H](O)CC(=O)O[C@H]1C)C[C@H](O)[C@H]2C(=O)O [AMPHOTERICIN B] |  |  |  | 3.12 mg/L (≈ 3.38 µM) |  |  | 6.25 mg/L (≈ 6.76 µM) |  | 3.12 mg/L (≈ 3.38 µM) | 3.12 mg/L (≈ 3.38 µM)
CC1(C)S[C@@H]2[C@H](NC(=O)[C@H](N)c3ccccc3)C(=O)N2[C@H]1C(=O)O [AMPICILLIN] | 3.12 mg/L (≈ 8.93 µM) | 3.12 mg/L (≈ 8.93 µM) | 1.56 mg/L (≈ 4.46 µM) |  |  | 1.56 mg/L (≈ 4.46 µM) |  | 1.56 mg/L (≈ 4.46 µM) |  | 

Continued, values first:

MIC (Micrococcus luteus) | MIC (Proteus vulgaris) | MIC (Salmonella typhimurium) | MIC (Aspergillus fumigatus) | IC50 (Isocitrate lyase) | MIC (Bacillus subtilis) | MIC (Candida albicans) | MIC (Staphylococcus aureus) | MIC (Trichophyton rubrum) | MIC [1] | SMILES
100 mg/L (≈ 427 µM) | > 100 mg/L | 100 mg/L (≈ 427 µM) | > 100 mg/L | > 100 µM | > 100 mg/L | > 100 mg/L | 50 mg/L (≈ 213 µM) | > 100 mg/L | > 100 mg/L | Oc1ccc(Oc2ccc(O)c(O)c2)cc1O
100 mg/L (≈ 319 µM) | > 100 mg/L | 100 mg/L (≈ 319 µM) | > 100 mg/L | 68.2 µM | > 100 mg/L | > 100 mg/L | 100 mg/L (≈ 319 µM) | > 100 mg/L | > 100 mg/L | Oc1ccc(Oc2cc(O)c(O)cc2Br)cc1O
50 mg/L (≈ 128 µM) | 100 mg/L (≈ 255 µM) | 100 mg/L (≈ 255 µM) | > 100 mg/L | 30.9 µM | 100 mg/L (≈ 255 µM) | > 100 mg/L | 100 mg/L (≈ 255 µM) | > 100 mg/L | > 100 mg/L | Oc1cc(Br)c(Oc2cc(O)c(O)cc2Br)cc1O
> 100 mg/L | > 100 mg/L | > 100 mg/L | > 100 mg/L | 22.6 µM | > 100 mg/L | > 100 mg/L | > 100 mg/L | > 100 mg/L | > 100 mg/L | O=C(c1ccc(O)c(O)c1)c1ccc(O)c(O)c1
100 mg/L (≈ 406 µM) | 100 mg/L (≈ 406 µM) | 100 mg/L (≈ 406 µM) | > 100 mg/L | 58.5 µM | 100 mg/L (≈ 406 µM) | > 100 mg/L | 50 mg/L (≈ 203 µM) | > 100 mg/L | 100 mg/L (≈ 406 µM) | Oc1ccc(CCc2ccc(O)c(O)c2)cc1O
50 mg/L (≈ 124 µM) | 50 mg/L (≈ 124 µM) | 50 mg/L (≈ 124 µM) | 50 mg/L (≈ 124 µM) | 21.2 µM | 50 mg/L (≈ 124 µM) | 50 mg/L (≈ 124 µM) | 50 mg/L (≈ 124 µM) | 50 mg/L (≈ 124 µM) | 100 mg/L (≈ 247 µM) | Oc1cc(Br)c(CCc2cc(O)c(O)cc2Br)cc1O
> 100 mg/L | > 100 mg/L | > 100 mg/L | > 100 mg/L | > 381 µM | > 100 mg/L | > 100 mg/L | > 100 mg/L | > 100 mg/L | > 100 mg/L | Oc1ccc(COCc2ccc(O)c(O)c2)cc1O
12.5 mg/L (≈ 32 µM) | 25 mg/L (≈ 64.1 µM) | 25 mg/L (≈ 64.1 µM) | > 100 mg/L | 46.2 µM | 25 mg/L (≈ 64.1 µM) | > 100 mg/L | 25 mg/L (≈ 64.1 µM) | > 100 mg/L | 50 mg/L (≈ 128 µM) | Oc1cc(Br)c(Cc2cc(O)c(O)cc2Br)cc1O
